Measured values published in ChEMBL document CHEMBL1148398, “Design, synthesis, and biological evaluation of thio-containing compounds with serum HDL-cholesterol-elevating properties” (2004).

Assays:
Rattus norvegicus [1] = test: Effect of compound on alkaline phosphatase (ALKP) levels in 1st group of normal chow-fed male rats after a dose of 1 mg/kg/day; type: functional, organism-based
Procedure, shortened: (§1)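 Male Sprague–Dawley CD rats (60–80 g) on standard chow under a reversed 12 h light/dark cycle. Compound was suspended in 1.3% Tween 80/0.25% CMC and given as a single daily oral gavage dose for 4 days. Rats were fasted overnight and killed 24 h after the last dose. Serum ALT, AST, ALKP and LDH were read on a clinical analyzer. Weight gain was start versus end weight. Mean ± SEM, n = 6.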

Cricetinae gen. sp. [2] = test: Effect of compound on lactic dehydrogenase (LDH) levels in 2nd group of cholesterol-fed male hamsters at 10 mg/kg/day after 14 days of treatment; conditions: Mesocricetus auratus
Rattus norvegicus [3] = test: Effect of compound on serum high-density lipoprotein cholesterol concentration in chow-fed male rats at a dose of 50 mg/kg/day; type: functional, organism-based
Procedure, shortened: (§2)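 Separate dose-response study in male Sprague–Dawley CD rats, 60–80 g, on chow. Oral gavage once daily for 4 days in 1.3% Tween 80 / 0.25% CMC; fasted overnight, bled 24 h after last dose. Apo-A1 by ELISA with rabbit anti-rat primary, alkaline phosphatase-conjugated anti-rabbit IgG and p-nitrophenyl phosphate substrate. HDL-C by FPLC fractionation. Mean ± SEM, six per group.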

Rattus norvegicus [4] = test: Effect of compound on total plasma cholesterol levels in 1st group of normal chow-fed male rats after a dose of 1 mg/kg/day; type: functional, organism-based
Procedure, shortened: (§3)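 Male Sprague–Dawley CD rats, 60–80 g, on standard chow with reverse 12 h light/dark cycle. One oral gavage dose daily for 4 days, suspended in 1.3% Tween 80 and 0.25% CMC. Fasted overnight; sacrificed 24 h after the last dose. Serum TC on clinical analyzer, lipoproteins by FPLC with cholesterol per fraction, T4 on analyzer. Mean ± SEM, six rats per group.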

Rattus norvegicus [5] = test: Effect of compound on alanine aminotransferase (ALT) levels in 3rd group of normal chow-fed male rats after a dose of 5 mg/kg/day; type: functional, organism-based; procedure, shortened: as §1
Rattus norvegicus [6] = test: Effect of compound on alkaline phosphatase (ALKP) levels in 7th group of normal chow-fed male rats after a dose of 100 mg/kg/day; type: functional, organism-based; procedure, shortened: as §1
Rattus norvegicus [7] = test: Effect of compound on serum apolipoprotein A1 concentration in chow-fed male rats at a dose of 0 mg/kg/day; type: functional, organism-based; procedure, shortened: as §2
Cricetinae gen. sp. [8] = test: Effect of compound on alanine aminotransferase (ALT) levels in 1st group of cholesterol-fed male hamsters at 3 mg/kg/day after 14 days of treatment; conditions: Mesocricetus auratus
[9] = Effect on serum lipids in 5th group of normal chow-fed male rats after a dose of 20 mg/kg/day was evaluated as ratio of total plasma cholesterol levels to high-density lipoprotein cholesterol levels; type: functional
Procedure, shortened: (§4)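 Male Sprague–Dawley CD rats, 60–80 g, chow-fed, dosed by oral gavage daily for 4 days in 1.3% Tween 80/0.25% CMC. Fasted overnight, bled 24 h after the last dose. Serum total cholesterol by enzymatic reagent; HDL-C from cholesterol in FPLC fractions; TPC/HDL-C ratio calculated. Six per group, mean ± SEM.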

Rattus norvegicus [10] = test: Effect of compound on triglyceride levels in 6th group of normal chow-fed male rats after a dose of 50 mg/kg/day; type: functional, organism-based
Procedure, shortened: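 Male Sprague–Dawley CD rats (60–80 g) on Purina 5001 chow with a reverse 12 h light/dark cycle. Dosed once daily by oral gavage for 4 days, suspended in 1.3% Tween 80 / 0.25% CMC. Fasted overnight and bled 24 h after the last dose. Serum TC and glycerol-blanked TG measured enzymatically; VLDL-C by FPLC fractionation with cholesterol assay. n=6, mean ± SEM.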

Rattus norvegicus [11] = test: Effect of compound on low-density lipoprotein cholesterol levels in 5th group of normal chow-fed male rats after a dose of 20 mg/kg/day; type: functional, organism-based; procedure, shortened: as §3
[12] = Effect on serum lipids in 2nd group of normal chow-fed male rats after a dose of 2 mg/kg/day was evaluated as ratio of total plasma cholesterol levels to high-density lipoprotein cholesterol levels; type: functional; procedure, shortened: as §4
Cricetinae gen. sp. [13] = test: Effect of compound on total plasma cholesterol levels in 3rd group of cholesterol-fed male hamsters at 30 mg/kg/day after 14 days of treatment; conditions: Mesocricetus auratus
Cricetinae gen. sp. [14] = test: Effect of compound on alkaline phosphatase (ALKP) levels in 3rd group of cholesterol-fed male hamsters at 30 mg/kg/day after 14 days of treatment; conditions: Mesocricetus auratus
Rattus norvegicus [15] = test: Effect of compound on low-density lipoprotein cholesterol levels in 3rd group of normal chow-fed male rats after a dose of 5 mg/kg/day; type: functional, organism-based; procedure, shortened: as §3
Rattus norvegicus [16] = test: Effect of compound on low-density lipoprotein cholesterol levels in 1st group of normal chow-fed male rats after a dose of 1 mg/kg/day; type: functional, organism-based; procedure, shortened: as §3
Rattus norvegicus [17] = test: Effect of compound on serum high-density lipoprotein cholesterol concentration in chow-fed male rats at a dose of 100 mg/kg/day; type: functional, organism-based; procedure, shortened: as §2
Rattus norvegicus [18] = test: Effect of compound on liver weight in 6th group of normal chow-fed male rats after a dose of 50 mg/kg/day; type: functional
Procedure, shortened: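 Male Sprague–Dawley CD rats, 60–80 g, on chow with a reverse 12 h light/dark cycle. Given one oral gavage dose daily for 4 days, suspended in 1.3% Tween 80/0.25% CMC. Fasted overnight and sacrificed 24 h after the last dose for blood and liver. Serum liver enzymes read on a clinical analyzer. Six per group, mean ± SEM.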

Rattus norvegicus [19] = test: Effect of compound on total plasma cholesterol levels in 3rd group of normal chow-fed male rats after a dose of 5 mg/kg/day; type: functional, organism-based; procedure, shortened: as §3
Rattus norvegicus [20] = test: Effect of compound on gain in body weight in 4th group of normal chow-fed male rats after a dose of 10 mg/kg/day; type: functional; procedure, shortened: as §1
Cricetinae gen. sp. [21] = test: Effect of compound on aspartate aminotransferase (AST) levels in 1st group of cholesterol-fed male hamsters at 3 mg/kg/day after 14 days of treatment; conditions: Mesocricetus auratus
Rattus norvegicus [22] = test: Effect of compound on low-density lipoprotein cholesterol levels in 6th group of normal chow-fed male rats after a dose of 50 mg/kg/day; type: functional, organism-based; procedure, shortened: as §3
Rattus norvegicus [23] = test: Percent change in low-density lipoprotein cholesterol following oral administration of compound in normal chow-fed rats at 100 mg/kg/day for 4 days; type: functional
Procedure, shortened: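 Chow-fed male Sprague–Dawley CD rats, 60–80 g, gavaged 100 mg/kg/day for 4 days in 1.3% Tween 80/0.25% CMC. Fasted overnight, bled 24 h after the last dose. Total cholesterol and glycerol-blanked triglycerides read enzymatically; lipoproteins by FPLC with cholesterol per fraction. % change versus control; six per group, p < 0.05.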

Rattus norvegicus [24] = test: Percent change in total plasma cholesterol in hypercholesterolemic rats dosed at 100 mg/kg/day for 8 days; type: functional
Rattus norvegicus [25] = test: Effect of compound on alanine aminotransferase (ALT) levels in 2nd group of normal chow-fed male rats after a dose of 2 mg/kg/day; type: functional, organism-based; procedure, shortened: as §1
Cricetinae gen. sp. [26] = test: Effect of compound on total plasma cholesterol levels in 2nd group of cholesterol-fed male hamsters at 10 mg/kg/day after 14 days of treatment; conditions: Mesocricetus auratus
Rattus norvegicus [27] = test: Effect of compound on alanine aminotransferase (ALT) levels in 6th group of normal chow-fed male rats after a dose of 50 mg/kg/day; type: functional, organism-based; procedure, shortened: as §1

Q: Which results are given for `CCN1CC(=O)N(c2cc(Cl)ccc2C)C1=S`?
A: Level (Rattus norvegicus [1]): 312 U l-1; Level (Cricetinae gen. sp. [2]): 1310 U l-1; Serum level (Rattus norvegicus [3]): 87.3 mg/dL; Serum level (Rattus norvegicus [4]): 55 mg/dL; Level (Rattus norvegicus [5]): 62 U l-1; Level (Rattus norvegicus [6]): 382 U l-1; Serum level (Rattus norvegicus [7]): 63.2 mg/dL; Level (Cricetinae gen. sp. [8]): 182 U l-1; Ratio [9]: 1.44; Serum level (Rattus norvegicus [10]): 14 mg/dL; Serum level (Rattus norvegicus [11]): 8.5 mg/dL; Ratio [12]: 1.37; Serum level (Cricetinae gen. sp. [13]): 372 mg/dL; Level (Cricetinae gen. sp. [14]): 136 U l-1; Serum level (Rattus norvegicus [15]): 6 mg/dL; Serum level (Rattus norvegicus [16]): 5.7 mg/dL; Serum level (Rattus norvegicus [17]): 104 mg/dL; Liver weight (Rattus norvegicus [18]): 7.3 g; Serum level (Rattus norvegicus [19]): 62 mg/dL; Body weight (Rattus norvegicus [20]): 33.2 g; Level (Cricetinae gen. sp. [21]): 312 U l-1; Serum level (Rattus norvegicus [22]): 7.1 mg/dL; Change (Rattus norvegicus [23]): 9.6%; Change (Rattus norvegicus [24]): 53%; Level (Rattus norvegicus [25]): 59 U l-1; Serum level (Cricetinae gen. sp. [26]): 370 mg/dL; Level (Rattus norvegicus [27]): 62 U l-1
